Data from ChEMBL document CHEMBL1152488, “Synthesis and evaluation of pyrido[1,2-a]pyrimidines as inhibitors of nitric oxide synthases” (Eur J Med Chem, 2009).
pIC50, pKi: −log10 of the molar value. Active and inactive are the calls of the source. The rule behind the calls is not given here.

Experiments:
[1] = target: Nitric oxide synthase 1 (Rattus norvegicus) (UniProt P29476); assay: Inhibition of rat recombinant nNOS expressed in Saccharomyces cerevisiae assessed as conversion of [gamma-14C]L-arginine to [14C]L-citrulline at 100 uM by radioactive assay relative to control; parameters: scale not given: the % may be the effect or the level left
In short: (§1)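 Purified enzymes: rat nNOS from S. cerevisiae, murine iNOS and bovine eNOS from E. coli. Reaction 5 min at 37 °C in 50 mM Hepes pH 7.4 with DTT, 1 mM NADPH, H4B, FAD, FMN, [14C]L-arginine (2.5 µM L-arginine) and 100 µM compound in 1% DMSO. nNOS/eNOS also got 1 mM CaCl2 and CaM, which iNOS lacked. [14C]citrulline isolated on Dowex and counted by scintillation; % of DMSO control, n=3.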

[2] = target: T1, Nitric oxide synthase, inducible (Mus musculus) (UniProt P29477); assay: Inhibition of mouse recombinant iNOS expressed in Escherichia coli assessed as conversion of [gamma-14C]L-arginine to [14C]L-citrulline at 100 uM by radioactive assay relative to control; parameters: scale not given: the % may be the effect or the level left; in short: as §1
T1 sequence (whole entry): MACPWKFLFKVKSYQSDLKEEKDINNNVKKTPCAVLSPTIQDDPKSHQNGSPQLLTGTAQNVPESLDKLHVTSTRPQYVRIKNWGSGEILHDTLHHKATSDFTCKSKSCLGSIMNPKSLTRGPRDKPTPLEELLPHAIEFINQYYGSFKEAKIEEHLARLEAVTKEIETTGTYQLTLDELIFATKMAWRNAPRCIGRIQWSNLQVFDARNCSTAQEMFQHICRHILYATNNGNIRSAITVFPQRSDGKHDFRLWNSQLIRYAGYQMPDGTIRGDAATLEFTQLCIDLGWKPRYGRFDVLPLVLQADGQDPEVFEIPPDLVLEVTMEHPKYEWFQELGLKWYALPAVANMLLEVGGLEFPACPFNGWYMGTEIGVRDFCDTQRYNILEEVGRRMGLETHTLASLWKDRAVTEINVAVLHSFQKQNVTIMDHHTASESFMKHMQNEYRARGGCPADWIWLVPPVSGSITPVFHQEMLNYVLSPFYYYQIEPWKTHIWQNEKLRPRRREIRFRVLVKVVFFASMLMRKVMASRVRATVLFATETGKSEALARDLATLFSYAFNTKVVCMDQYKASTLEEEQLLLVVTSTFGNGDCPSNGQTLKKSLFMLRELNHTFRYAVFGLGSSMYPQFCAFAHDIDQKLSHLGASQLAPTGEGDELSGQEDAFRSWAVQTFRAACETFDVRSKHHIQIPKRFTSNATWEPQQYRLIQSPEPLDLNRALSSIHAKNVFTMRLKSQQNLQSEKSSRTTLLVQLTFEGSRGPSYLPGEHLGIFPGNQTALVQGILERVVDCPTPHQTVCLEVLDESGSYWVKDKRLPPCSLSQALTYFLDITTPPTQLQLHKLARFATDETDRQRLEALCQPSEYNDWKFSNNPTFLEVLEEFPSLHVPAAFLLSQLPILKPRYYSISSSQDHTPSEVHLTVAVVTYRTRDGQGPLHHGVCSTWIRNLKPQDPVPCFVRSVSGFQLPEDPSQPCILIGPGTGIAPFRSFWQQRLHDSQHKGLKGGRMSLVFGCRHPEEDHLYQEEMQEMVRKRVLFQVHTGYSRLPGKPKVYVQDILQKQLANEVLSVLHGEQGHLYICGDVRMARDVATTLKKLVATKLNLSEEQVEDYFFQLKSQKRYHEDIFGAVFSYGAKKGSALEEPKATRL

[3] = target: T1, Nitric oxide synthase, inducible (Mus musculus); assay: Inhibition of iNOS in LPS and IFN-gamma-stimulated mouse RAW264.7 cells assessed as inhibition of nitrite accumulation at 100 uM after 15 hrs by Griess assay; type: cell-based
In short: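 RAW 264.7 macrophages seeded at 100,000 cells/well in RPMI 1640 with 5% FCS and grown 24 h. Stimulated with 40 U/ml γ-IFN and 50 ng/ml LPS, with compound at 100 µM in 1% DMSO, for 15 h at 37 °C. Supernatant nitrite measured with Griess reagent at 550 nm against an NaNO2 calibration; 6–8 determinations.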

[4] = tested on: RAW264.7; assay: Cytotoxicity against mouse RAW264.7 cells at 100 uM; type: cell-based; details: raw264.7, 100 µM
[5] = Lipophilicity, log D at pH 7.4 by HPLC method; details: buffer
[6] = target: T1, Nitric oxide synthase, inducible (Mus musculus); assay: Binding affinity to oxygenase domain of mouse iNOS at 100 uM assessed as formation of enzyme-Fe3-ImH complex by UV-visible spectra analysis
[7] = target: T2, Nitric oxide synthase, inducible (Mus musculus, UniProt P29477); assay: Inhibition of mouse recombinant iNOS expressed in Escherichia coli assessed as conversion of [gamma-14C]L-arginine to [14C]L-citrulline by radioactive assay
T2 sequence (P29477 whole entry): T1 sequence (whole entry)
In short: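 CaCl2/CaM present for nNOS (S. cerevisiae) and eNOS (E. coli) but omitted for iNOS (E. coli). Citrulline separated by Dowex cation exchange, then scintillation counting.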

[8] = target: T2, Nitric oxide synthase, inducible; assay: Inhibition of mouse iNOS expressed in insect Sf9 cells by competitive binding assay

Sequence of Nitric oxide synthase 1 (Rattus norvegicus) (P29476 whole entry): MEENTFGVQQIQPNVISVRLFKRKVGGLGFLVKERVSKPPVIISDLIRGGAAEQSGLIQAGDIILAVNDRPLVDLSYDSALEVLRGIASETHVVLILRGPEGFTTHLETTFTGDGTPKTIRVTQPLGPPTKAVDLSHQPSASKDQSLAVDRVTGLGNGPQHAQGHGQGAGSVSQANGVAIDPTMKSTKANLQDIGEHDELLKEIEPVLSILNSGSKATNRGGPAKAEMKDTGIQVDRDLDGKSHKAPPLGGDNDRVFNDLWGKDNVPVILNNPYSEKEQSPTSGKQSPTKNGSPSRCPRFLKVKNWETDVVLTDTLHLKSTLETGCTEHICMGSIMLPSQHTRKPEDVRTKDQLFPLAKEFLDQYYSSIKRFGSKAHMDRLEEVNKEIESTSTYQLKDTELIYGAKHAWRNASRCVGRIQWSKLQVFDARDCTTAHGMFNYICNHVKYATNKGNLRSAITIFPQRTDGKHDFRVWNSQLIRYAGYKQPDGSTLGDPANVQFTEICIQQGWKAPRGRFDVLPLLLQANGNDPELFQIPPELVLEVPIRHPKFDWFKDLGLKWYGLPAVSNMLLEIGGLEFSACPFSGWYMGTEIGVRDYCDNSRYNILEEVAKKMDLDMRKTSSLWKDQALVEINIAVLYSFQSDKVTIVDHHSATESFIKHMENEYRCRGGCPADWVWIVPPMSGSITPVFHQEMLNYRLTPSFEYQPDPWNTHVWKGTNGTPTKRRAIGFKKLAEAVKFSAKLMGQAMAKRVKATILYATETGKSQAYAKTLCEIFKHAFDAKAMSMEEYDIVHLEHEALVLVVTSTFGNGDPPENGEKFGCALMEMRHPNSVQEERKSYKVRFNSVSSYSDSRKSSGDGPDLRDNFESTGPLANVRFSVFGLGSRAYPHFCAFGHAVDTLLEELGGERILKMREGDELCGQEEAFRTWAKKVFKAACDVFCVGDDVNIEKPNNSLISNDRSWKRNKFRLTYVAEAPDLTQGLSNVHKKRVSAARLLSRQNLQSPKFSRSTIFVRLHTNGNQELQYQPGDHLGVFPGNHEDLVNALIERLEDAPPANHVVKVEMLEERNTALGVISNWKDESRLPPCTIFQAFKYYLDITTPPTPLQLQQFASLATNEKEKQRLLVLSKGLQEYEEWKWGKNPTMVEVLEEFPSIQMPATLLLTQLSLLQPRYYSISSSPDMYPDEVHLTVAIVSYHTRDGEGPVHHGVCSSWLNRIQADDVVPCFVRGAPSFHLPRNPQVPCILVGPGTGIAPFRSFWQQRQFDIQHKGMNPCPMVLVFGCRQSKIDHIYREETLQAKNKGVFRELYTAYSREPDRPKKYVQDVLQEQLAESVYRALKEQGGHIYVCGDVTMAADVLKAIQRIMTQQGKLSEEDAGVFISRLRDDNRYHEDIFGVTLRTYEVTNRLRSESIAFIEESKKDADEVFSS

**Q.** Which Activity [1] does the source give for `CC1=CC2=NCC(C(=O)c3ccc(OCc4ccc(Br)cc4)cc3)CN2C=C1.Cl` (stereo not given) here?
**A.** 62%

**Q.** What about the Activity [2] of the same molecule?
**A.** 62%

**Q.** And the inhibition [3]?
**A.** 96%

**Q.** What about the Activity [4] of the same molecule?
**A.** Non-toxic

**Q.** For `CC1=CC=CC2=NCC(C(=O)c3ccc(C)cc3)CN12.[O-][Cl+3]([O-])([O-])O` (stereo not given), which Activity [1] is on record?
**A.** 76%

**Q.** And the Activity [2]?
**A.** 66%

**Q.** What about the inhibition [3] of the same molecule?
**A.** 72%

**Q.** And the logD [5]?
**A.** 1.6

**Q.** What about the Activity [4] of the same molecule?
**A.** Non-toxic

**Q.** Which results are given for `CC1=CC2=NCC(C(=O)c3ccc(-c4ccc(C#N)cc4)cc3)CN2C=C1.Cl` (stereo not given)?
**A.** Activity [1]: 43%; Activity [2]: 18%; Activity [6]: Active; pIC50 [7]: 4.30; inhibition [3]: 82%; Activity [4]: Non-toxic

**Q.** Which results are given for `COc1ccc(C(=O)C2CN=C3C=C(C)C=CN3C2)cc1F.[O-][Cl+3]([O-])([O-])O` (stereo not given)?
**A.** Activity [1]: 69%; Activity [2]: 45%; Activity [6]: Active; inhibition [3]: 64%; Activity [4]: Non-toxic

**Q.** With `CC1=CC2=NCC(C(=O)c3ccc(-c4ccc(Br)cc4)cc3)CN2C(C)=C1` (stereo not given) as the molecule, how does the Activity [1] read?
**A.** 58%

**Q.** What about the Activity [2] of the same molecule?
**A.** 35%

**Q.** And the pIC50 [7]?
**A.** 3.92

**Q.** Which Activity [1] does the source give for `CC1=CC=CC2=NCC(C(=O)c3ccc(F)cc3)CN12.[O-][Cl+3]([O-])([O-])O` (stereo not given) here?
**A.** 83%

**Q.** What about the Activity [2] of the same molecule?
**A.** 66%

**Q.** What about the Activity [6] of the same molecule?
**A.** Active

**Q.** And the inhibition [3]?
**A.** 44%

**Q.** And the Activity [4]?
**A.** Non-toxic

**Q.** What does the source list for `COc1ccc(C(=O)C2CN=C3C=CC=C(C)N3C2)cc1OC.[O-][Cl+3]([O-])([O-])O` (stereo not given)?
**A.** Activity [1]: 100%; Activity [2]: 91%; inhibition [3]: 70%; logD [5]: 1.5; Activity [4]: Non-toxic

**Q.** For `COc1ccc(-c2ccc(C(=O)C3CN=C4C=C(C)C=CN4C3)cc2)cc1.Cl` (stereo not given), which Activity [1] is on record?
**A.** 29%

**Q.** And the Activity [2]?
**A.** 13%

**Q.** And the Activity [6]?
**A.** Active

**Q.** And the pIC50 [7]?
**A.** 4.74

**Q.** What about the pKi [8] of the same molecule?
**A.** 4.82

**Q.** And the inhibition [3]?
**A.** 96%

**Q.** What about the Activity [4] of the same molecule?
**A.** Non-toxic

**Q.** What does the source list for `CC1=CC2=NCC(C(=O)c3ccc4cc(C)ccc4c3)CN2C=C1.[O-][Cl+3]([O-])([O-])O` (stereo not given)?
**A.** Activity [1]: 69%; Activity [2]: 13%; Activity [6]: Active; pIC50 [7]: 4.54; pKi [8]: 4.64; inhibition [3]: 86%; Activity [4]: Non-toxic

**Q.** With `CC1=CC2=NCC(C(=O)c3ccc4cc(C)ccc4c3)CN2C(C)=C1.[O-][Cl+3]([O-])([O-])O` (stereo not given) as the molecule, how does the Activity [1] read?
**A.** 55%

**Q.** What about the Activity [2] of the same molecule?
**A.** 28%

**Q.** And the Activity [6]?
**A.** Active

**Q.** And the pIC50 [7]?
**A.** 4.46

**Q.** And the inhibition [3]?
**A.** 89%

**Q.** What about the logD [5] of the same molecule?
**A.** 2.2

**Q.** What about the Activity [4] of the same molecule?
**A.** Non-toxic

**Q.** For `CC1=CC2=NCC(C(=O)c3ccc4ccccc4c3)CN2C=C1` (stereo not given), which logD [5] is on record?
**A.** 1.7

**Q.** With `CC1=CC2=NCC(C(=O)c3ccc(OCc4ccc(Cl)cc4)cc3)CN2C=C1.[O-][Cl+3]([O-])([O-])O` (stereo not given) as the molecule, how does the Activity [1] read?
**A.** 49%

**Q.** And the Activity [2]?
**A.** 25%

**Q.** And the inhibition [3]?
**A.** 92%

**Q.** What about the Activity [4] of the same molecule?
**A.** Non-toxic

**Q.** Which Activity [1] does the source give for `N=C(NCCC[C@H](N)C(=O)O)N[N+](=O)[O-]` here?
**A.** 2%

**Q.** What about the Activity [2] of the same molecule?
**A.** 15%

**Q.** What about the Activity [6] of the same molecule?
**A.** Active

**Q.** Which results are given for `CC1=CC2=NCC(C(=O)c3ccc(-c4ccc(Br)cc4)cc3)CN2C=C1.[O-][Cl+3]([O-])([O-])O` (stereo not given)?
**A.** Activity [1]: 10%; Activity [2]: 19%; Activity [6]: Active; pIC50 [7]: 4.55; pKi [8]: 4.85; inhibition [3]: 98%; logD [5]: 2.7; Activity [4]: Non-toxic

**Q.** Which results are given for `O=C(c1ccc(Cl)c(Cl)c1)C1CN=C2C=CC=CN2C1.[O-][Cl+3]([O-])([O-])O` (stereo not given)?
**A.** Activity [1]: 87%; Activity [2]: 85%; Activity [6]: Active; inhibition [3]: 59%; logD [5]: 1.8; Activity [4]: Non-toxic

**Q.** Which Activity [1] does the source give for `CC1=CC2=NCC(C(=O)c3ccc(OCc4ccc(C#N)cc4)cc3)CN2C=C1.[O-][Cl+3]([O-])([O-])O` (stereo not given) here?
**A.** 60%

**Q.** And the Activity [2]?
**A.** 30%

**Q.** And the inhibition [3]?
**A.** 93%

**Q.** And the Activity [4]?
**A.** Non-toxic
